From PubChem BioAssay
Sampled rows, rich in hits. Any-hit rate of the full collection: about 3.5%.
MrgX1 antagonist: blocks BAM8-22 activation of human MrgX1 receptor; MRGX1-HEK293 calcium flux, Fluo-4, BAM8-22 antagonism; hits give low values; hit rate 1.3% among 310,000; Q96LB2; AID 588676; B-score at 10 µM;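 active = calcium-response B-score plate-corrected more than 3 library SD below zero, starting fluorescence within 5 deviations, no agonist response on first addition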;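 also: peak minus trough fluorescence over baseline after final BAM8-22 challenge near maximal dose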
Target sequence (Q96LB2 whole entry, looked up): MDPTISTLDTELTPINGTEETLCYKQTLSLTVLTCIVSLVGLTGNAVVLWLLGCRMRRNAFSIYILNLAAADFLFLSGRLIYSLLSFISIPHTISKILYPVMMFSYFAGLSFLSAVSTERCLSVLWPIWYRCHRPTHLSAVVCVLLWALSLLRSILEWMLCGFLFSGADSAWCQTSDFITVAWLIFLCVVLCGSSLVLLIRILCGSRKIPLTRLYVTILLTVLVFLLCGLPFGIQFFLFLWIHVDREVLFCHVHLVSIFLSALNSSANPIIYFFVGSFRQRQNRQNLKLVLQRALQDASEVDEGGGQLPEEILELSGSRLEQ
RGS4 act: RGS4 potentiation or activation; hit rate 0.92% among 310,000; HEK293 M3R/inducible RGS4, carbachol calcium flux Fluo4; hits give low values; B-score at 10 µM; AID 463111;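 active = B-score of the integrated calcium signal more than 4 SD below the library mean, with starting fluorescence not abnormally high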;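 also: negative B-score means reduced calcium response which marks RGS4 activation or potentiation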
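Also added: carbachol at ECmax as muscarinic agonist stimulus; Assay system: HEK293 cells with stable M3R and inducible RGS4; Timing: overnight RGS4 induction, 30 min dye load 37 °C, 20 min compound RT; Measured by: Fluo4-AM (2 µM) calcium-flux fluorescence, kinetic read.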
MrgX1 PAM: allosterically activates human MrgX1 receptor signaling; MrgX1-HEK293, Fluo-4 calcium flux, FDSS; hits give high values; B-score at 10 µM; hit rate 0.63% among 310,000;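 active = plate-corrected calcium response at least 3 library SD above typical, normal starting fluorescence, not activating the receptor alone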;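 also: compound read alongside a low EC10 to EC30 dose of BAM8-22 agonist; peak minus trough fluorescence over baseline measured at the second addition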
MrgX1 agonist: agonists of human MrgX1 receptor | Q96LB2 | MrgX1-HEK293 cells, Fluo-4 calcium fluorescence, agonist mode; hits give high values | B-score at 10 µM | hit rate 0.44% among 310,000;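 active = calcium response B-score plate-corrected fluorescence ratio at least 3 library SD, with starting fluorescence B-score inside 5 SD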
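Test system: HEK293 cells stably expressing human MrgX1 receptor; amount: 15,000 cells per well; doses: compound delivered in addition one of three; times: overnight plating before 1 h dye loading; detection: Fluo-4 NW calcium-flux fluorescence, kinetic read; read-out basis: B-scored fluorescence response ratio; controls: positive and negative controls per plate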
RGS4 block: human RGS4 inhibition; HEK293 M3R/RGS4 inducible, Fluo-4 calcium flux; hits give high values; triggered by carbachol at its EC20; B-score at 10 µM; hit rate 0.45% among 310,000; AID 463165;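 active = B-score, a plate-corrected calcium signal, over three deviations above library mean, with baseline fluorescence within five deviations of library mean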;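 also: RGS4 expression induced by doxycycline in cells with stable M3 receptor; B-score is computed from the integrated fluorescence ratio over baseline after carbachol; higher B-score means a larger calcium signal and so more RGS4 inhibition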
Target sequence (P49798 whole entry, looked up): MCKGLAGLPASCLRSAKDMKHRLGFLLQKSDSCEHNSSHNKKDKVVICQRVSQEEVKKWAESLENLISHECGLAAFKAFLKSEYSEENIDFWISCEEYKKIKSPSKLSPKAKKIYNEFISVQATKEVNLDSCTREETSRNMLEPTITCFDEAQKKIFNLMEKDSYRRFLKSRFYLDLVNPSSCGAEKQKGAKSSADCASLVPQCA
RGS4 inh valid: validation of RGS4 inhibitors. shares compounds with RGS4 block. HEK293 M3R/RGS4, carbachol calcium Fluo-4 fluorescence; carbachol added at its EC20; 0 = buffer wells, 100 = carbachol control. calcium response, % at 10 µM. hit rate 65% among 1,700. AID 492999;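 active = duplicate-averaged calcium response above the buffer-only control mean plus 5 SD of those controls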;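 also: integrated fluorescence ratio F max minus min over baseline F0; higher response in RGS4-induced cells means RGS4 inhibition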
M3R Ca ctr: non-induced cell nonspecific activity of RGS4 inhibitors. shares compounds with RGS4 block. HEK293 M3R non-induced, carbachol calcium Fluo-4; submaximal (EC20) carbachol stimulus; buffer wells 0%, carbachol control wells 100%. activity (percent), % at 10 µM. hit rate 20% among 1,900; call rule not given here;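 also: RGS4 induction absent so cells express M3R without RGS4; higher means more calcium signal and flags a non-specific hit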
RGS4 inh ctr2: second counter-screen for RGS4 inhibitors: non-induced cells without carbachol | AID 493001 | calcium response (agonist-mode artifact), % at 10 µM | HEK293 M3R/RGS4 non-induced, Fluo-4 calcium, no carbachol; normalised: buffer wells 0%, carbachol wells 100% | hit rate 22% among 1,900 | shares compounds with RGS4 block;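 active = duplicate-averaged calcium rise in uninduced cells above buffer wells' mean plus 5 SD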
MrgX1 ag confirm: human MrgX1 agonism, re-confirmation screen. hit rate 78% among 600. MrgX1-HEK293, Fluo-4 calcium fluorescence, FDSS. shares compounds with MrgX1 agonist. activation, % at 10 µM;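 active = calcium signal rise, corrected for plate position, at least 3 library SD high, with starting brightness within 5 such deviations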
HEK293 Ca flux: activity in parental HEK293 cells lacking MrgX1 | fluorescence ratio F(max-min)/F0 at 10 µM | shares compounds with MrgX1 antagonist | hit rate 2% among 4,000 | Fluo-4 calcium fluorescence, FDSS;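 active = duplicate-averaged calcium fluorescence ratio at least three times the standard deviation of buffer wells, a nonspecific response in parental cells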
HEK293 Ca counter: activity in parental HEK293 cells without MrgX1. shares compounds with MrgX1 antagonist. parental HEK293 calcium flux, Fluo-4 fluorescence ratio; hits give high values. fluorescence ratio F(max-min)/F0 at 10 µM. hit rate 0.4% among 4,000;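 active = calcium fluorescence ratio, averaged over duplicates, at least 3 SD of the buffer-well ratio, meaning a nonspecific response in receptor-free cells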;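 also: untransfected parental HEK293 lacking MrgX1 used as counterscreen for MrgX1 allosteric activators; fluorescence change taken during the second addition on a kinetic imager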
HEK293 Ca cntr2: activity in parental HEK293 cells lacking MrgX1 receptor. shares compounds with MrgX1 antagonist. fluorescence ratio F(max-min)/F0 at 10 µM. hit rate 8.7% among 4,000. Fluo-4 calcium fluorescence (FDSS); hits give high values;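 active = calcium fluorescence ratio at least three times the spread of buffer wells, meaning a non-specific response in parental cells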
An asterisk follows results filed as active; i = inactive; . = not tested or not shown.

SMILES | MrgX1 antagonist | RGS4 act | MrgX1 PAM | MrgX1 agonist | RGS4 block | RGS4 inh valid | M3R Ca ctr | RGS4 inh ctr2 | others
CCCOc1ccc(/C=c2\sc3ncnn3c2=O)cc1 | i | i | i | i | 5.75* | 9.0%* | 49.0%* | 13.5%*
CCOc1ccc(/C=C/[N+](=O)[O-])c2ccccc12 | i | i | i | 41.9* | 23* | 45.0%* | i | 27.0%*
COc1ccc(CNC(=O)CCN2C(=O)c3ccccc3C2=O)cc1OC | i | i | i | i | i | . | . | .
COc1cc(/C=C2\C(=O)ON=C2c2ccccc2)cc(Br)c1O | i | i | i | 78.2* | 4.69* | 9.5%* | i | 281.0%* | MrgX1 ag confirm=i;HEK293 Ca flux=i;HEK293 Ca counter=i;HEK293 Ca cntr2=i
CC1(c2ccccc2Cl)NC(=O)N(CC(=O)NCc2ccc3c(c2)OCO3)C1=O (stereo not drawn) | i | i | i | i | i | . | . | .
CCCn1c(SCC(=O)NCc2ccc(OC)cc2)n[nH]c1=O | i | i | i | i | i | . | . | .
Cc1cc(C)nc(NC(=O)NC(=O)c2ccccc2)n1 | i | i | i | i | i | . | . | .
COc1ccccc1N1CCN(Cc2cn[nH]c2-c2ccc(F)cc2)CC1 | i | i | i | i | i | i | 49.5%* | i
Cn1nnc2cc(C(=O)N3CCCCCC3)ccc21 | i | i | i | i | i | . | . | .
O=C(CSc1nnc(COc2ccc(Cl)cc2)o1)NC1CCCCC1 | i | i | i | i | i | . | . | .
COc1ccc(-c2nnc(Nc3ccc(OC)c(C(=O)N4CCCCC4)c3)c3ccccc23)cc1 | i | i | i | i | i | . | i | i
COc1ccc(C(=O)N/C(=C\c2ccccc2)C(=O)NCc2cccnc2)cc1 | i | i | i | i | i | i | i | i
Oc1ccc(C[C@H]2CNCCN2CCC23CC4CC(CC(C4)C2)C3)cc1 | i | i | i | i | i | . | i | i
COc1cccc(/C=N\NC(=O)C2C(=O)NCC2c2ccccc2)c1O (stereo not drawn) | i | i | i | i | i | . | . | .
COc1ccc(C(=O)/C(=C\c2ccco2)N2C=CC=CC2=C(C#N)C#N)cc1 | i | i | i | i | 25.1* | 37.0%* | i | 20.5%*
COc1ccc(C(=O)N/N=C2/SCC(=O)N2Cc2ccc3c(c2)OCO3)cc1OC | i | i | i | i | i | . | . | .
COCCn1nnnc1C(c1ccc(Cl)cc1)N1CCN(C(=O)c2ccco2)CC1 (stereo not drawn) | i | i | i | i | i | . | . | .
CC(=O)SC(C[N+](=O)[O-])c1cn(C(C)=O)c2ccccc12 (stereo not drawn) | i | i | i | 39.1* | 15.9* | 63.0%* | 29.0%* | 34.5%*
Cc1cc(N)n2ncc(-c3ccc(Cl)cc3)c2n1 | i | i | i | i | 5.06* | 17.0%* | i | i
CC1=NOC(=O)/C1=C/c1ccc(O)cc1 | i | i | i | i | 5.85* | 12.0%* | i | i
CCOc1ccc(C2C(C#N)=C(N)SC(N)=C2C#N)cc1OCC | i | i | i | i | i | . | . | .
CC(=O)N(C)Cc1ccc(C(=O)CCl)cc1 | i | i | i | i | 11.4* | 22.5%* | i | 21.0%*
Cc1cccc(N2C(=O)N3[C@@H]4c5ccccc5OC[C@@H]4[C@@H](c4ccccc4)[C@]3(C)C2=O)c1 | i | i | i | i | i | i | i | i
CCOc1ccc(/C=c2\sc3nc(-c4ccco4)nn3c2=O)cc1OCC | i | i | i | i | 5.96* | 8.5%* | i | 133.0%*
Cc1ccc(Nc2nc(N)nc(CN3CCN(Cc4ccc5c(c4)OCO5)CC3)n2)cc1Cl | i | i | i | i | 6.22* | i | i | i
SMILES | MrgX1 antagonist | RGS4 act | MrgX1 PAM | MrgX1 agonist | RGS4 block | RGS4 inh valid | M3R Ca ctr | RGS4 inh ctr2 | others
CCOc1cccc(-c2c(C(=O)N/N=C/c3ccco3)nnn2-c2nonc2N)c1 | i | i | i | i | i | i | i | i
Oc1ccc2c(c1)C1CCCC1(N1CCOCC1)O2 (stereo not drawn) | i | i | i | i | i | . | . | .
Oc1c(-c2cc(-c3ccco3)[nH]n2)ccc2ccccc12 | i | i | i | i | 12.2* | 30.5%* | 31.0%* | i
Cc1ncc(C[n+]2csc(CCOC(=O)C34CC5CC(CC(C5)C3)C4)c2C)c(N)n1 | i | i | i | i | i | . | . | .
COc1ccc(C(=O)CCN2CCc3cc(OC)c(OC)cc3C2)cc1 | i | i | i | 42.5* | i | . | i | 8.5%* | MrgX1 ag confirm=i;HEK293 Ca flux=i;HEK293 Ca counter=i;HEK293 Ca cntr2=i
Cn1cnnc1Sc1ccc(/C=C/C(=O)c2ccc(O)cc2)cc1[N+](=O)[O-] | i | i | i | i | i | . | . | .
CCC(C)(C)n1nnnc1C(c1ccccc1)N1CCN(Cc2ccccc2)CC1 (stereo not drawn) | i | i | i | i | i | . | . | .
COc1ccc2cc(S(=O)(=O)N3CCOCC3)ccc2c1 | i | i | i | i | i | . | . | .
